This note sets out measurements from ChEMBL document CHEMBL1687853, “Increased glycolytic ATP synthesis is associated with tafenoquine resistance in Leishmania major” (Antimicrob Agents Chemother, 2011).

Active and inactive are the calls of the source. The calls are words filed in the database; no cut-off is given here.

The subject of series [1] is Leishmania major. The series is described as follows: Resistant index, ratio of EC50 for tafenoquine-resistant promastigotes of Leishmania major R4 to EC50 for promastigotes of Leishmania major MHOM/JL/80/Friedlin. It is filed as functional. Put shortly: (§1)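 L. major Friedlin promastigotes, wild type or TFQ-resistant R4, were grown at 28°C in modified RPMI 1640 with 20% heat-inactivated FBS. R4 was selected stepwise from 2.5 to 4 μM TFQ over 10 weeks and kept in 4 μM. Parasites were exposed to increasing drug concentrations for 72 h at 28°C and viability was read by MTT. EC50 is 50% growth inhibition; resistance index is the R4/WT EC50 ratio.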

The test system of series [2] is Leishmania major. The series is described as follows: Antileishmanial activity against wild type promastigotes of Leishmania major MHOM/JL/80/Friedlin assessed as inhibition of parasite growth after 72 hrs by MTT assay. It is filed as functional, organism-based. The procedure, abridged: as §1
Series [3] has as its system Leishmania major. The series is described as follows: Antileishmanial activity against tafenoquine-resistant promastigotes of Leishmania major R4 assessed as inhibition of parasite growth after 72 hrs by MTT assay. It is filed as functional, organism-based. The note with it: R4, 72 h. Put shortly: as §1
(In general: Tetrazolium assays rely on reduction of a dye to a coloured formazan, in cell work by metabolically active cells.)

For series [4], the system named is Leishmania major. Briefly: Drug uptake in wild type promastigotes of Leishmania major MHOM/JL/80/Friedlin at 2 uM after 5 mins by spectrofluorometric technique. The class given is ADME, organism-based. As to conditions: in vivo.
In series [5] the test system is Leishmania major. Briefly: Effect on ATP synthesis in wild type promastigotes of Leishmania major MHOM/JL/80/Friedlin assessed as decrease of ATP level up to 20 uM after 60 mins by celltiter- glo luminescent assay. It is filed as functional, organism-based. Put shortly:
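Promastigotes at 4 × 10^6/ml were held in culture medium with TFQ at 1, 2, 5, 10 or 20 µM for 60 min. Cells were mixed 1:1 with CellTiter-Glo and kept 10 min in the dark. Luminescence, proportional to ATP, was then read.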

The subject of series [6] is Leishmania major. Briefly: Drug uptake in promastigotes of tafenoquine-resistant promastigotes of Leishmania major revert R4 at 5 uM after 5 mins by spectrofluorometric technique. The class given is ADME, organism-based. The note with it: in vivo.
Series [7] has as its system Leishmania major. The series is described as follows: Induction of acidification in tafenoquine-resistant promastigotes of Leishmania major R4 assessed as decrease of pH at 20 mM after 30 mins. It is filed as functional, organism-based. Put shortly: (§2)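 R4 or revertant promastigotes (R4 grown 1 month drug-free) were loaded with BCECF-AM (5 μg/ml, 30 min, 28°C) and washed. Cells at 2 × 10^7/ml in culture medium then received 5 μM TFQ or 20 mM sodium azide for 1–30 min. pHi came from the 490/440 nm excitation ratio (emission 535 nm), calibrated with nigericin-treated cells at set pH values.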

Series [8] deals with Leishmania major. Briefly: Induction of acidification in wild type promastigotes of Leishmania major MHOM/JL/80/Friedlin assessed as decrease of pH at 5 uM after 30 mins. It is filed as functional, organism-based. The procedure, abridged:
(§3)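 Promastigotes were loaded with BCECF-AM (5 µg/ml) in pH 7.4 standard buffer for 30 min at 28°C and washed twice. Cells at 2 × 10^7/ml in culture medium then received 20 mM sodium azide or 5 µM TFQ for 1, 3, 5, 10 or 30 min. The ratio at excitation 490/440 nm, emission 535 nm, was converted to pHi with a nigericin calibration curve.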

Series [9] relates to Leishmania major. Briefly: Drug uptake in promastigotes of tafenoquine-resistant promastigotes of Leishmania major R4 assessed per mg of protein at 5 uM after 15 mins by spectrofluorometric technique in presence of ammonium chloride. As to conditions: in vitro, 0.25 h.
For series [10], the system named is Leishmania major. The series is described as follows: Induction of acidification in tafenoquine-resistant promastigotes of Leishmania major revert R4 assessed as decrease of pH at 5 uM after 30 mins. It is filed as functional, organism-based. The procedure, abridged:
as §2

Series [11] concerns Leishmania major. Briefly: Drug uptake in wild type promastigotes of Leishmania major MHOM/JL/80/Friedlin assessed per mg of protein at 5 uM after 15 mins by spectrofluorometric technique. The class given is ADME, organism-based. As to conditions: in vivo, 0.25 h. Put shortly:
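L. major Friedlin promastigotes, grown 48 h at 28°C in RPMI 1640 with 20% iFBS, were used at 2 × 10^7/ml. Cells were exposed to 5 µM TFQ for 15 min at 28°C in culture medium, washed twice in PBS and lysed in 10% SDS, pH 4. Emission was read at 360–460 nm with excitation at 340 nm.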

The subject of series [12] is Leishmania major. The series is described as follows: Drug uptake in promastigotes of tafenoquine-resistant promastigotes of Leishmania major revert R4 assessed per mg of protein at 5 uM after 15 mins by spectrofluorometric technique. It is filed as ADME, organism-based. The note with it: in vivo, 0.25 h. Put shortly:
(§4)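 Promastigotes at 2 × 10^7/ml were given 5 μM TFQ for 15 min at 28°C in culture medium, washed twice with PBS and lysed in 10% SDS, pH 4. TFQ was read fluorimetrically with excitation at 340 nm and emission at 360–460 nm. For the alkalinization condition, parasites were pretreated with 20 mM NH4Cl for 1 min and then given TFQ in the continued presence of NH4Cl for 15 min.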

Series [13] deals with Leishmania major. The series is described as follows: Drug uptake in promastigotes of tafenoquine-resistant promastigotes of Leishmania major R4 at 2.5 uM after 5 mins by spectrofluorometric technique. It is filed as ADME, organism-based. As to conditions: in vivo.
Series [14] has as its system Leishmania major. The series is described as follows: Effect on ATP synthesis in tafenoquine-resistant promastigotes of Leishmania major R4 assessed as increase of ATP level at up to 20 uM after 60 mins by celltiter- glo luminescent assay. It is filed as functional, organism-based. Put shortly: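 Promastigotes at 4 × 10^6/ml were incubated in culture medium with 1, 2, 5, 10 or 20 μM TFQ for 60 min. ATP was measured by CellTiter-Glo: an aliquot was mixed with an equal volume of reagent, held 10 min in the dark, and luminescence was read.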

The subject of series [15] is Leishmania major. The series is described as follows: Drug uptake in promastigotes of tafenoquine-resistant promastigotes of Leishmania major R4 assessed per mg of protein at 5 uM after 15 mins by spectrofluorometric technique. The class given is ADME, organism-based. The note with it: in vivo, 0.25 h. Put shortly:
as §4

For series [16], the system named is Leishmania major. The series is described as follows: Drug uptake in wild type promastigotes of Leishmania major MHOM/JL/80/Friedlin assessed per mg of protein at 5 uM after 15 mins by spectrofluorometric technique in presence of ammonium chloride. The note with it: in vivo, 0.25 h.
Series [17] concerns Leishmania major. The series is described as follows: Induction of acidification in tafenoquine-resistant promastigotes of Leishmania major revert R4 assessed as decrease of pH at 20 mM after 30 mins. It is filed as functional, organism-based. Put shortly: as §2
The subject of series [18] is Leishmania major. Briefly: Induction of acidification in wild type promastigotes of Leishmania major MHOM/JL/80/Friedlin assessed as decrease of pH at 20 mM after 30 mins. It is filed as functional, organism-based. Put shortly:
as §3

In series [19] the test system is Leishmania major. The series is described as follows: Drug uptake in promastigotes of tafenoquine-resistant promastigotes of Leishmania major revert R4 assessed per mg of protein at 5 uM after 15 mins by spectrofluorometric technique in presence of ammonium chloride. As to conditions: in vitro, 0.25 h.
The subject of series [20] is Leishmania major. The series is described as follows: Induction of acidification in tafenoquine-resistant promastigotes of Leishmania major R4 assessed as decrease of pH at 5 uM after 30 mins. It is filed as functional, organism-based. Put shortly:
as §2

A word on the EC50: it is the concentration needed to bring the measured effect to its halfway point. As for `C[C@@H]1[C@H](O)[C@@H](C)/C=C/C=C/C=C/C=C/C=C/C=C/C=C/[C@H](O[C@@H]2O[C@H](C)[C@@H](O)[C@H](N)[C@@H]2O)C[C@@H]2O[C@](O)(C[C@@H](O)C[C@@H](O)[C@H](O)CC[C@@H](O)C[C@@H](O)CC(=O)O[C@H]1C)C[C@H](O)[C@H]2C(=O)O` [AMPHOTERICIN B], the “Ratio EC50” value in [1] came to 1.7. Besides, the EC50 turned out to be 1.87 µM in series [2] and 3.16 µM in series [3].
For `CC(=O)N1CCN(c2ccc(OCC3COC(Cn4ccnc4)(c4ccc(Cl)cc4Cl)O3)cc2)CC1` (stereo not drawn) [KETOCONAZOLE] the same measures were 1.4, 20 µM and 28.1 µM.
For `COc1cc(NC(C)CCCN)c2ncccc2c1` (stereo not drawn) [PRIMAQUINE], in that order: 1.9, 27.7 µM and 53 µM.
For `NC[C@@H]1O[C@H](O[C@H]2[C@@H](O)[C@H](O[C@@H]3[C@@H](O)[C@H](N)C[C@H](N)[C@H]3O[C@H]3O[C@H](CO)[C@@H](O)[C@H](O)[C@H]3N)O[C@@H]2CO)[C@H](N)[C@@H](O)[C@@H]1O` [PAROMOMYCIN] the same measures were 1, 4.29 µM and 3.98 µM.
`CCN(CC)CCCC(C)Nc1ccnc2cc(Cl)ccc12` (stereo not drawn) [CHLOROQUINE]: the “Ratio EC50” value in [1] stood at 1.3. In addition, the values for the EC50 in [2] and in [3] were 18.8 µM and 23.8 µM, respectively.
For `COc1cccc2c1C(=O)c1c(O)c3c(c(O)c1C2=O)C[C@@](O)(C(C)=O)C[C@@H]3O[C@H]1C[C@H](N)[C@H](O)[C@H](C)O1` [DAUNORUBICIN] the same measures were 1.7, 0.22 µM and 0.38 µM.
For `C=C[C@H]1CN2CC[C@H]1C[C@H]2[C@H](O)c1ccnc2ccc(OC)cc12` [QUININE], in that order: 1, 9.41 µM and 9.53 µM.
For `CCCCCCCCCCCCCCCCOP(=O)([O-])OCC[N+](C)(C)C` [MILTEFOSINE] the same measures were 1.5, 17.7 µM and 25.7 µM.
`CCN(CC)CCCCCCNc1cc(OC)cc2c(C)ccnc12.Cl.Cl`: the “Ratio EC50” value in [1] is 2. Besides, the EC50 in series [2] is 12 µM; in [3] it was 24.5 µM.
As to `OC(c1cc(C(F)(F)F)nc2c(C(F)(F)F)cccc12)C1CCCCN1` (stereo not drawn) [MEFLOQUINE], the “Ratio EC50” value in series [1] is on record as 1.1. Moreover, the EC50 in [2] came out at 12.5 µM; in [3], 13.9 µM.
For `N=C(N)c1ccc(OCCCCCOc2ccc(C(=N)N)cc2)cc1` [PENTAMIDINE] the same measures were 1.8, 0.28 µM and 0.45 µM.
Regarding `COc1cc(C)c2c(Oc3cccc(C(F)(F)F)c3)c(OC)cc(NC(C)CCCN)c2n1` (stereo not drawn) [TAFENOQUINE], the Drug uptake entry in [4] is given as “Active”; in series [6], “Active”; in series [9], 8462 a.u; in series [11], 10775 a.u; in series [12] it was 9657 a.u; in series [13], “Active”. For the same molecule, the results for the Drug uptake in [15], in series [16] and in series [19] were 8809 a.u, 7009 a.u and 8524 a.u, respectively. In addition, the result in [5], in series [8], in series [10], in series [14], in [17] and in series [18] was Active. Further, the outcome in series [7] and in [20] was inactive. Besides, the “Ratio EC50” value in series [1] came out at 2.5. Also, the figures for the EC50 in [2] and in series [3] were 2.24 µM and 5.49 µM, respectively.
